In ChEMBL document CHEMBL1212912, “Phenylsulfonylfuroxans as modulators of multidrug-resistance-associated protein-1 and P-glycoprotein” (J Med Chem, 2010):
Calls of active or inactive are those of the source. The calls are words filed in the database; no cut-off is given here.

What was measured:
[1] = target: ATP-dependent translocase ABCB1 (Homo sapiens, UniProt P08183); assay: Inhibition of MDR1 expressed in MDCK cells assessed as calcein AM accumulation by fluorescence assay; format: cell-based
How it was run: (§1)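 MDCK cells overexpressing MRP1 or MDR1 (P-gp) were seeded at 50,000/well and grown to confluence overnight. Compound in medium was added for 30 min at 37°C, then calcein-AM (2.5 µM final, in PBS) for 30 min. Cells were washed 3× with ice-cold PBS and fluorescence read at ex 485/em 535 nm. The increase over untreated basal level was fitted against log[dose] to give EC50.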

[2] = target: Multidrug resistance-associated protein 1 (Homo sapiens, UniProt P33527); assay: […] MRP1 expressed in MDCK cells assessed as calcein AM accumulation by fluorescence assay; format: cell-based; how it was run: as §1
MDCK [3] = assay: Antiproliferative activity against MDCK cells at 10 uM by MTT assay; format: cell-based, Canis lupus familiaris; conditions: dog
How it was run: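 MDCK-MDR1 cells grown in DMEM high glucose with 10% FBS and 2 mM glutamine at 37°C in 5% CO2. Seeded at 20000 cells/well, then treated next day with compound at 10 μM with solvent controls. MTT 0.5 mg/mL added after 24 or 48 h and incubated 3 h at 37°C. Formazan dissolved in DMSO; absorbance read at 570 and 630 nm.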

MDCK [4] = assay: Inhibition of Pgp-mediated doxorubicine accumulation in MDCK cells assessed as nitreated-Pgp level at 10 uM by immunoprecipitation; format: cell-based; conditions: Canis lupus familiaris

Chain of Multidrug resistance-associated protein 1 (P33527 whole entry): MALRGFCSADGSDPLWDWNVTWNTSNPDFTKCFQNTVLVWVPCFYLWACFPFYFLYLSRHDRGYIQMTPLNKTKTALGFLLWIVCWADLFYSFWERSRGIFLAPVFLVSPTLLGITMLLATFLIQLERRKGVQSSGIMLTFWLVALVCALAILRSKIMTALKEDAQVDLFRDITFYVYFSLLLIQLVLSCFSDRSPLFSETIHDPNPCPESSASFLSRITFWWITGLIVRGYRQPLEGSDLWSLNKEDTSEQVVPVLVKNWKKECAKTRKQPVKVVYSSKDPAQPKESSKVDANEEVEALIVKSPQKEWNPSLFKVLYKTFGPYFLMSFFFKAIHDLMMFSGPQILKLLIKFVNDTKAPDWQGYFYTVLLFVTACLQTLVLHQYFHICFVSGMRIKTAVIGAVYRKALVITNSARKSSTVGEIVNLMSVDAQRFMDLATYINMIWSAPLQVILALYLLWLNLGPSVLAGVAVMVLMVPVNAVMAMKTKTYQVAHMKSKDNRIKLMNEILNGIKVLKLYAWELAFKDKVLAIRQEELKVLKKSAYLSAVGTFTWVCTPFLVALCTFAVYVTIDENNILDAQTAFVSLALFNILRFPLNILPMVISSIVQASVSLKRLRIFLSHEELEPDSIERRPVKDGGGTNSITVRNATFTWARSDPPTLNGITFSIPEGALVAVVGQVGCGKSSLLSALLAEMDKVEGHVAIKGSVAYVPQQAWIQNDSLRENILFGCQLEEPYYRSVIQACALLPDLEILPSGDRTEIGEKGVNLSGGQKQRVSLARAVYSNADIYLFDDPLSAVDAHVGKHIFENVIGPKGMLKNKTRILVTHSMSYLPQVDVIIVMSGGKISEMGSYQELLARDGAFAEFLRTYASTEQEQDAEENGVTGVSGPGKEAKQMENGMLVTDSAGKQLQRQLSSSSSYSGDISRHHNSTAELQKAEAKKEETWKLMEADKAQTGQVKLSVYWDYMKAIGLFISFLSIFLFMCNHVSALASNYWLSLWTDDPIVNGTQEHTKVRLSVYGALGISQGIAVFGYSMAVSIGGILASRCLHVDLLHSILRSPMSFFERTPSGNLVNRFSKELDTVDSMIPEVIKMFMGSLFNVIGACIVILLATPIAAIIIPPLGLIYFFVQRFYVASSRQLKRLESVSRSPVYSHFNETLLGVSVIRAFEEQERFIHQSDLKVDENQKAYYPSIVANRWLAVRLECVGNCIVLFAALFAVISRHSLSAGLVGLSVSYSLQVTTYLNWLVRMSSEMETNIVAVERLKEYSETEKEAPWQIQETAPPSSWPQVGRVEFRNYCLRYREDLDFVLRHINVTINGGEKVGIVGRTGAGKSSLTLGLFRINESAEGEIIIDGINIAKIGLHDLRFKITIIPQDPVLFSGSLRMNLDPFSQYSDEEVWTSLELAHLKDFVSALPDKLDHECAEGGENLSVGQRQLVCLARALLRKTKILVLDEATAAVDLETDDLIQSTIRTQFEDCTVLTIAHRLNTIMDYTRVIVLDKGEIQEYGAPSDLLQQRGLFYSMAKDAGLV
Chain of ATP-dependent translocase ABCB1 (P08183 whole entry): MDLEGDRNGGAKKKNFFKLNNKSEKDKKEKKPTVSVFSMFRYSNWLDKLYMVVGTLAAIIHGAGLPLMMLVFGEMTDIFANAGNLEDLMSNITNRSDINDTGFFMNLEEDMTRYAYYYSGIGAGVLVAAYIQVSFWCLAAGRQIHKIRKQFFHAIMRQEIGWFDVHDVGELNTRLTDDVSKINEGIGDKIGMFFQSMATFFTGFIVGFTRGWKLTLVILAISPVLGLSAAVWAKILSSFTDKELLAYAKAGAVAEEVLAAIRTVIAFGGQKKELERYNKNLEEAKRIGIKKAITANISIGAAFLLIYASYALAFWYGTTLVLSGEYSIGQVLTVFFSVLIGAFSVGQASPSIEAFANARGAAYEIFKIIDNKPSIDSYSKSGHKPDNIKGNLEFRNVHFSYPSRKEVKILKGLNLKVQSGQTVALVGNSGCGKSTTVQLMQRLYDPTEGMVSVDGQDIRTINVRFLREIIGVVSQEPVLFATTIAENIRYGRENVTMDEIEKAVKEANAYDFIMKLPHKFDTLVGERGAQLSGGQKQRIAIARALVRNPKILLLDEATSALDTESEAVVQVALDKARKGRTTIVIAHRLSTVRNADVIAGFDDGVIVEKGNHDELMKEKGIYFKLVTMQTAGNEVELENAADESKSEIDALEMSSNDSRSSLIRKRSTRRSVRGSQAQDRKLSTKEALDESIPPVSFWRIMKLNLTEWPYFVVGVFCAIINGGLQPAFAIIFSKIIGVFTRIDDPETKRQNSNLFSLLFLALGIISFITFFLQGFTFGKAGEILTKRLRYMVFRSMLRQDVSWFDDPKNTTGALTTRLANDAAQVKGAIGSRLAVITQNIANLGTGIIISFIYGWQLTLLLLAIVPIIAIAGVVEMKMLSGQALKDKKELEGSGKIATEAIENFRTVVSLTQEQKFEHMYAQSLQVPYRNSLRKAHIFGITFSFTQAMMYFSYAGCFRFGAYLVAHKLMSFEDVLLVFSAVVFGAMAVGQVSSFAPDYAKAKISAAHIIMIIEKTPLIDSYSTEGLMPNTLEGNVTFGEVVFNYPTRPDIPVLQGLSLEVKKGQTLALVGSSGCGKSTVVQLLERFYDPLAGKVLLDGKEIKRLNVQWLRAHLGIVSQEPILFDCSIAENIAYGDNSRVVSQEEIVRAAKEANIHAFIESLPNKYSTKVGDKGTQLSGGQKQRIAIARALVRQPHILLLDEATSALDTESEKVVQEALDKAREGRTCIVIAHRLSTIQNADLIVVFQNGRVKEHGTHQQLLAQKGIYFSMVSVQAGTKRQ

| Structure (SMILES) | EC50 [1] [µM] | EC50 [2] [µM] | Activity (MDCK [3]) [%] | Activity (MDCK [4]) |
| --- | --- | --- | --- | --- |
| Cc1no[n+]([O-])c1S(=O)(=O)c1ccccc1 | 28.3 |  |  |  |
| N#Cc1no[n+]([O-])c1-c1ccccc1 | > 100 |  |  |  |
| CC(C)Oc1no[n+]([O-])c1S(=O)(=O)c1ccccc1 | 2.15 | 63 | 30 |  |
| O=S(=O)(c1ccccc1)c1c(Oc2ccccc2)no[n+]1[O-] | 20.5 | 13.6 |  |  |
| Nc1no[n+]([O-])c1-c1ccccc1 | > 100 |  |  |  |
| O=S(=O)(c1ccccc1)c1no[n+]([O-])c1-c1ccccc1 | 46 |  |  |  |
| COc1c(-c2ccccc2)no[n+]1[O-] | > 100 |  |  |  |
| CCCCCCOc1nonc1S(=O)(=O)c1ccccc1 | 32.2 |  |  |  |
| NS(=O)(=O)c1c(-c2ccccc2)no[n+]1[O-] | > 100 |  |  |  |
| O=S(=O)(c1ccccc1)c1no[n+]([O-])c1S(=O)(=O)c1ccccc1 | 3 | 15.1 |  |  |
| CCCCCCOc1no[n+]([O-])c1S(=O)(=O)c1ccccc1 | 3.35 | 12 |  | Active |
| [O-][n+]1onc(-c2ccccc2)c1-c1ccccc1 | > 100 |  |  |  |
| O=[N+]([O-])c1c(-c2ccccc2)n[o+]n1[O-] | 53 | 45 |  |  |
| CCOc1no[n+]([O-])c1S(=O)(=O)c1ccccc1 | 12 | 49.1 |  |  |
| COc1no[n+]([O-])c1-c1ccccc1 | > 100 |  |  |  |
| Cc1c(-c2ccccc2)no[n+]1[O-] | > 100 |  |  |  |
| NS(=O)(=O)c1no[n+]([O-])c1-c1ccccc1 | > 100 |  |  |  |

| Structure (SMILES) | EC50 [1] [µM] | EC50 [2] [µM] | Activity (MDCK [3]) [%] | Activity (MDCK [4]) |
| --- | --- | --- | --- | --- |
| N#Cc1no[n+]([O-])c1S(=O)(=O)c1ccccc1 | 7.4 | 29.5 |  |  |
| O=S(=O)(c1ccccc1)c1c(-c2ccccc2)no[n+]1[O-] | 10 |  |  |  |
| CCCCOc1nonc1S(=O)(=O)c1ccccc1 | 49.7 |  |  |  |
| CCC(C)Oc1no[n+]([O-])c1S(=O)(=O)c1ccccc1 (stereo not drawn) | 2.23 | 46 | 45 |  |
| CCCCCCCCCCOc1no[n+]([O-])c1S(=O)(=O)c1ccccc1 | 3.31 |  |  |  |
| CCCCOc1no[n+]([O-])c1S(=O)(=O)c1ccccc1 | 2.26 | 7.61 |  | Active |
| Cc1no[n+]([O-])c1-c1ccccc1 | > 100 |  |  |  |
| Nc1c(-c2ccccc2)no[n+]1[O-] | > 100 |  |  |  |
| CC1(C)CCC(C)(C)c2cc(-c3cc(-c4ccc(C(=O)O)cc4)no3)ccc21 | 1.5 |  |  |  |
| N#Cc1c(S(=O)(=O)c2ccccc2)no[n+]1[O-] | 55.4 | 72 |  |  |
| Cc1c(S(=O)(=O)c2ccccc2)no[n+]1[O-] | > 100 |  |  |  |
| NC(=O)c1c(S(=O)(=O)c2ccccc2)no[n+]1[O-] | 52.6 |  |  |  |
| NC(=O)c1no[n+]([O-])c1-c1ccccc1 | > 100 |  |  |  |
| NC(=O)c1no[n+]([O-])c1S(=O)(=O)c1ccccc1 | 50 | 85.8 |  |  |
| NC(=O)c1c(-c2ccccc2)no[n+]1[O-] | > 100 |  |  |  |
| CCCCCCCCOc1no[n+]([O-])c1S(=O)(=O)c1ccccc1 | 4.6 |  |  |  |
